Experimental data taken from PMC9512414 (International Journal of Nanomedicine, 2022).

System: lung tumor
Assay: 18F-FDG PET imaging of Kras metastatic lung cancer patients
Format: in vivo
Details: Kras metastatic patients (Stage IV), in relation to control groups
In short: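 Patients had 18F-FDG PET/CT at baseline before combined test treatment, after three treatment cycles (interim), and after treatment ended (late). Each patient had at least two scans. Images were reconstructed by ordered subset expectation maximization with six iterations and 12 subsets.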

B1: Daclizumab: FDA-approved drug, CD25 inhibitor (antibody, chains of the INN, looked up, V domains shown)
VH: QVQLVQSGAEVKKPGSSVKVSCKASGYTFTSYRMHWVRQAPGQGLEWIGYINPSTGYTEYNQKFKDKATITADESTNTAYMELSSLRSEDTAVYYCARGGGVFDYWGQGTLVTVSS
VL: DIQMTQSPSTLSASVGDRVTITCSASSSISYMHWYQQKPGKAPKLLIYTTSNLASGVPARFSGSGSGTEFTLTISSLQPDDFATYYCHQRSTYPLTFGQGTKVEVK
tumor burden by comparative 18F-FDG PET imaging: lower tumor burden
